Source: PubChem BioAssay
Bfl-1 A1 inh – inhibitors of the anti-apoptotic protein A1, read as caspase activation; AID 2462; caspase activation, % (concentration not given with the values); MEF A1-2A-BIM cells, Caspase-Glo 3/7 luminescence, 3 h; percent of clofoctol response, vehicle zero; 0.066% of 330,000 active;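 active = over half of replicate activation scores above 10%, or exactly half above 10 with the replicate mean above 10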
NLRP3 yeast inh – inhibitors of NALP3 inflammasome in yeast | Yeast reconstituted NLRP3/ASC/caspase-1, beta-gal luminescence, 24 h | inhibition, % at 10 µM | 0.39% of 330,000 active;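 active = inhibition of 50% or more; inactive = inhibition below 50%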
NALP1 inh – blocks the NALP1 inflammasome reconstituted in yeast; S. cerevisiae NALP1/ASC/caspase-1 growth, X-gal OD620, 72 h; inhibition, % at 10 µM; 0.61% of 280,000 active; AID 2071; in the data active = inhibition mostly above about 24%, no sharp cut-off; inactive = mostly below about 32%
T cell modulator – modulates CD8 T cell binding to vesicles; 2C CD8+ T cell-vesicle binding, flow cytometry; stronger effect = lower value; response (vesicle binding), % at 7 µM; 0.068% of 330,000 active;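 active = response, share of CD8 T cells binding vesicles, and their 90th percentile fluorescence all below set limits, cut at about 80% in these data, passing the limit was not always enough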;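 note: values below 100% mean blocked vesicle binding to the CD8+ T cells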
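Benchmarks: naked versus QL9-loaded vesicles / Assay system: purified 2C TCR transgenic mouse naive CD8+ T cells / Technique: high-throughput flow cytometry with anti-B7-1 and anti-CD8 staining / Timing: Cell–vesicle co-incubation 1.5 h at 37 °C, staining 20 min on ice / Read-out: percent CD8+ FL2 mean versus row control / Probe or stimulus: QL9-loaded Drosophila micro-vesicles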
NALP3 confirm – NALP3 inhibition confirmation in yeast; shares compounds with NLRP3 yeast inh; yeast expressing human NALP3, luminescence; inhibition, % at 10 µM; 81% of 1,300 active; in the data active = inhibition above about 48%
Casp1-ASC yeast – active in yeast caspase-1-ASC counter-screen for NALP3 inhibitors. shares compounds with NLRP3 yeast inh. yeast expressing Caspase-1-ASC, luminescence counter screen. inhibition, % at 10 µM. 66% of 1,000 active. AID 488784
NALP3 yeast rt – retest-confirmed inhibitor of NALP3 in yeast; shares compounds with NLRP3 yeast inh; yeast expressing human NALP3, luminescence read-out; inhibition, % at 10 µM; 53% of 1,000 active
A number is an active result; – = inactive; · = no result given. Most compounds without a hit are left out; they make up all but 1% or so of the library. Cut-off read from the data, not from the text of the source, unless noted: active = inhibition above about 50%; inactive = the rest.

SMILES | Bfl-1 A1 inh | NLRP3 yeast inh | NALP1 inh | T cell modulator | NALP3 confirm | others
CCCNC(=O)N1[C@H]2CC[C@@H]1C(C(=O)OC)=C(c1c(C)noc1C)C2 | – | – | · | – | ·
O=[N+]([O-])c1ccc(N2CCCC2)c2ncccc12 | – | – | – | – | ·
COc1cccc(CNC(=O)CCC(=O)N2C[C@H]3C[C@H](C2)c2cccc(=O)n2C3)c1OC | – | – | – | – | ·
COc1cccc2c1O[C@H]1C(=O)CC[C@H]3CN(C)CCC231 (stereo partly drawn) | – | – | · | – | ·
CCn1nc(-c2ccccc2)nc2c(=O)n(C)c(=O)nc1-2 | – | 61.5 | 41.5 | – | 85.8 | Casp1-ASC yeast=93.9;NALP3 yeast rt=87.5
COC(=O)C1=C(c2cccc(OC)c2OC)C[C@@H]2CC[C@H]1N2C(=O)N1CCC(C)CC1 | – | – | · | – | ·
C[C@]12CCC(=O)C=C1CCC1C2CC[C@@]2(C)C1CC[C@@H]2O (stereo partly drawn) | – | 52.9 | · | – | 60.4
O=[N+]([O-])c1ccc(N2CCCC2)c(F)c1Br | – | 52.2 | – | – | 59.8 | Casp1-ASC yeast=71.5;NALP3 yeast rt=61.8
C[C@]12CCC(=O)C[C@H]1CC[C@@H]1[C@@H]2CC[C@]2(C)[C@@H](O)CC[C@@H]12 | – | 59.4 | · | – | 73.0
C/C=C1\NC(=O)[C@@H](NC(=O)[C@H](CCc2ccc(O)cc2)NC(=O)[C@H](C)NC(=O)[C@H](O)CO)[C@@H](C)OC(=O)[C@H](C(C)C)NC(=O)[C@H](Cc2ccc(O)cc2)N(C)C(=O)[C@H](Cc2ccccc2)N2C(=O)C(CC[C@H]2O)NC1=O (stereo partly drawn) | · | – | · | – | ·
O=C(O)CCC(=O)NCCC1=c2ccccc2=N/C1=C\c1c(O)n(Cc2ccc(F)cc2)c(=S)[nH]c1=O | – | – | – | – | ·
